Assay results as given in ChEMBL document CHEMBL1157145, “Cytotoxic activity of proflavine diureas: synthesis, antitumor, evaluation and DNA binding properties of 1',1''-(acridin-3,6-diyl)-3',3''-dialkyldiureas” (Bioorg Med Chem, 2008).
The source made the active and inactive calls. No cut-off for these calls is given here.

Tests used:
[1] = system: HeLa; assay: Induction of apoptosis in human HeLa cells at 5.50 uM after 48 hrs; type: functional
Outline: (§1)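 After 24 or 48 h of drug exposure, all cells were collected, combining trypsinised adherent cells with floating cells from the medium. Cells (1 × 10^6) were fixed in cold 70% ethanol overnight at −20 °C and stained with DAPI (10 µg/mL) for 30 min in the dark at RT. Under fluorescence microscopy, 300 cells per sample were scored, with condensed or fragmented nuclei counted as apoptotic.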

[2] = system: HCT-116; assay: Cell cycle arrest in human HCT116 cells assessed as accumulation at G2/M phase at 77 uM after 24 hrs; type: functional
Outline: (§2)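 Cells seeded at 8 · 10^5 per 60 mm dish, allowed to settle 24 h (37 °C, 5% CO2), then exposed to the drug for 24 or 48 h. Adherent plus floating cells (5 · 10^5) were fixed in cold 70% ethanol at −20 °C overnight, treated with RNase A (100 µg/mL) and stained with propidium iodide (20 µg/mL) in Vindelov's solution for 30 min at RT. Flow cytometry used 488 nm excitation, FL-2 at 585 ± 21 nm, and histograms were modelled for G0/G1, S and G2/M fractions.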

[3] = system: HCT-116; assay: Cell cycle arrest in human HCT116 cells assessed as accumulation at G2/M phase at 77 uM after 48 hrs; type: functional; outline: as §2
[4] = system: HeLa; assay: Antiproliferative activity against human HeLa cells assessed as increase of floating cells in total cell population at 5.50 uM after 24 hrs; type: functional
Outline: (§3)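 Cells seeded (8 · 10^5 per 60 mm dish), allowed to settle 24 h at 37 °C, 5% CO2, then treated with a single concentration for 24 or 48 h. Adherent and floating cells counted by Coulter counter. Total cell number given as % of untreated control; floating cells as % of total cell number.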

[5] = system: HeLa; assay: Cell cycle arrest in human HeLa cells assessed as accumulation at G2/M phase at 5.50 uM after 48 hrs; type: functional; outline: as §2
[6] = system: HCT-116; assay: Cell cycle arrest in human HCT116 cells assessed as accumulation at G0/G1 phase at 77 uM after 24 hrs; type: functional
Outline: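 Adherent plus floating cells (5 · 10^5) collected 24 or 48 h after treatment, fixed in cold 70% ethanol at −20 °C overnight, washed in PBS. RNase A (100 µg/mL) and propidium iodide (20 µg/mL) in Vindelov's solution, 30 min at RT. Flow cytometry with 488 nm excitation, emission 585 ± 21 nm; % cells per cycle phase from DNA content histograms.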

[7] = system: HeLa; assay: Cell cycle arrest in human HeLa cells assessed as accumulation at G0/G1 phase at 5.50 uM after 24 hrs; type: functional; outline: as §2
[8] = system: HeLa; assay: Antiproliferative activity against human HeLa cells assessed as decrease in total cell population at 5.50 uM after 48 hrs; type: functional; parameters: scale not given: the % may be the effect or the level left; outline: as §3
[9] = system: HeLa; assay: Cell cycle arrest in human HeLa cells assessed as accumulation at S phase at 5.50 uM after 24 hrs; type: functional; outline: as §2
[10] = system: HCT-116; assay: Antiproliferative activity against human HCT116 cells assessed as decrease in total cell population at 77 uM after 24 hrs; type: functional; parameters: scale not given: the % may be the effect or the level left; outline: as §3
[11] = system: HeLa; assay: Cytotoxicity against human HeLa cells after 72 hrs by MTT assay; type: functional, cell-based
[12] = system: DNA; assay: Binding affinity to calf thymus DNA at 4 uM by fluorescence spectrophotometric titration; type: nucleic-acid assay; conditions: Bos taurus
Outline: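 ctDNA sonicated in TE buffer, concentration taken from A260 and given in base pairs. Compound (4 µM) in 0.01 M Tris, pH 7.4, 25 °C titrated with ctDNA (0–55 µM bp) until spectra stopped changing. Excitation 424 nm, slit widths 10 nm; binding constant derived from the change in emission.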

[13] = system: HeLa; assay: Cytotoxicity against human HeLa cells after 48 hrs by MTT assay; type: functional, cell-based
[14] = system: HeLa; assay: Antiproliferative activity against human HeLa cells assessed as increase of floating cells in total cell population at 5.50 uM after 48 hrs; type: functional; outline: as §3
[15] = system: HCT-116; assay: Induction of DNA fragmentation in human HCT116 cells after 48 hrs; type: functional, cell-based
Outline: (§4)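 HCT-116 cells were treated for 24 or 48 h. Adherent and floating cells (5 × 10^5) were pooled, fixed in cold 70% ethanol and held overnight at −20 °C. Samples were treated with RNase A (100 µg/mL) and stained with propidium iodide (20 µg/mL) in Vindelov's solution for 30 min at RT. Flow cytometry used 488 nm excitation with emission at 585 nm. Subdiploid (subG0/G1) particles were scored on a logarithmic scale, with debris gated out on FSC × SSC.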

[16] = system: HeLa; assay: Cell cycle arrest in human HeLa cells assessed as accumulation at S phase at 5.50 uM after 48 hrs; type: functional; outline: as §2
[17] = system: HCT-116; assay: Antiproliferative activity against human HCT116 cells assessed as increase of floating cells in total cell population at 77 uM after 48 hrs; type: functional; outline: as §3
[18] = system: HCT-116; assay: Induction of DNA fragmentation in human HCT116 cells after 24 hrs; type: functional, cell-based; outline: as §4
[19] = system: HCT-116; assay: Cell cycle arrest in human HCT116 cells assessed as accumulation at S phase at 77 uM after 48 hrs; type: functional; outline: as §2
[20] = system: HCT-116; assay: Antiproliferative activity against human HCT116 cells assessed as decrease in total cell population at 77 uM after 48 hrs; type: functional; parameters: scale not given: the % may be the effect or the level left; outline: as §3
[21] = system: HCT-116; assay: Cell cycle arrest in human HCT116 cells assessed as accumulation at S phase at 77 uM after 24 hrs; type: functional; outline: as §2
[22] = system: HCT-116; assay: Induction of apoptosis in human HCT116 cells at 77 uM after 24 hrs; type: functional; outline: as §1
[23] = system: HCT-116; assay: Cell cycle arrest in human HCT116 cells assessed as accumulation at G0/G1 phase at 77 uM after 48 hrs; type: functional; outline: as §2
[24] = system: HCT-116; assay: Cytotoxicity against human HCT116 cells after 48 hrs by MTT assay; type: functional, cell-based; conditions: HCT-116, 48 h
[25] = system: HCT-116; assay: Induction of apoptosis in human HCT116 cells at 77 uM after 48 hrs; type: functional; outline: as §1
[26] = system: HeLa; assay: Cell cycle arrest in human HeLa cells assessed as accumulation at G2/M phase at 5.50 uM after 24 hrs; type: functional; outline: as §2
[27] = system: HCT-116; assay: Cytotoxicity against human HCT116 cells after 72 hrs by MTT assay; type: functional, cell-based; conditions: Homo sapiens, HCT-116, 72 h
[28] = system: HeLa; assay: Antiproliferative activity against human HeLa cells assessed as decrease in total cell population at 5.50 uM after 24 hrs; type: functional; parameters: scale not given: the % may be the effect or the level left; outline: as §3
[29] = system: DNA; assay: Binding affinity to calf thymus DNA at 50 uM by circular dichroism spectrophotometric titration; type: nucleic-acid assay; conditions: Bos taurus
[30] = system: HeLa; assay: Cell cycle arrest in human HeLa cells assessed as accumulation at G0/G1 phase at 5.50 uM after 48 hrs; type: functional; outline: as §2
[31] = system: HCT-116; assay: Antiproliferative activity against human HCT116 cells assessed as increase of floating cells in total cell population at 77 uM after 24 hrs; type: functional; outline: as §3

K [12]: 2.4 ×10⁵ /M | Activity [29]: Active
SMILES: CCCCNC(=O)Nc1ccc2cc3ccc(NC(=O)NCCCC)cc3nc2c1.Cl
Activity [1]: 0.44% | Activity [2]: 37.51% | Activity [3]: 28.85% | Activity [4]: 4.03% | Activity [5]: 9.6% | Activity [6]: 39.97% | Activity [7]: 61.17% | Activity [8]: 96.5% | Activity [9]: 24.95% | Activity [10]: 47.4% | IC50 [11]: 11.5 µM | IC50 [13]: 5.41 µM | Activity [14]: 3.93% | Activity [15]: Active | Activity [16]: 15.5% | Activity [17]: 33.41% | Activity [18]: Active | Activity [19]: 27.24% | Activity [20]: 27.58% | Activity [21]: 22.52% | Activity [22]: 9.67% | Activity [23]: 43.91% | IC50 [24]: 77 µM | Activity [25]: 3.89% | Activity [26]: 13.88% | IC50 [27]: 43.9 µM | Activity [28]: 92.75% | Activity [30]: 74.91% | Activity [31]: 51.08%
